Test results taken from ChEMBL document CHEMBL1140279, “Synthesis and antimalarial evaluation of new N1-(7-chloro-4-quinolyl)-1,4-bis(3-aminopropyl)piperazine derivatives” (Bioorg Med Chem Lett, 2005).

Assays:
Plasmodium falciparum = experiment: Antimalarial activity as growth inhibition of chloroquine-resistant Plasmodium falciparum FcB1; assay type: functional, organism-based
How it was run: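 Parasite growth inhibition assay on the chloroquine-resistant P. falciparum FcB1 strain. IC50 values are derived from triplicate experiments and reported with standard error.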

MRC5 [1] = experiment: Cytotoxic concentration of compound of compound […] MRC-5 cells (human diploid embryonic lung cell line); assay type: functional
How it was run: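 Cytotoxicity measured on MRC-5 human diploid embryonic lung cells with a colorimetric MTT assay, giving the CC50.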

MRC5 [2] = experiment: Ratio of CC50/IC50 was determined; assay type: functional, Homo sapiens
How it was run: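 Selectivity index taken as the ratio of CC50 on MRC-5 human diploid embryonic lung cells (colorimetric MTT assay) to IC50 for growth inhibition of the chloroquine-resistant Plasmodium falciparum strain FcB1. The IC50s come from triplicate experiments and are reported with standard error.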

| Compound | IC50 (Plasmodium falciparum) [µM] | CC50 (MRC5 [1]) [µM] | Ratio (MRC5 [2]) |
| --- | --- | --- | --- |
| NC(=O)CCC(=O)N(CCCN1CCN(CCCNc2ccnc3cc(Cl)ccc23)CC1)CC1CC1 | < 1 | > 32 |  |
| CC(C)(C)OC(=O)NCCC(=O)N(CCCN1CCN(CCCNc2ccnc3cc(Cl)ccc23)CC1)CC1CC1 | 0.0342 | 4 | 116 |
| O=C(C1CC1)N(CCCN1CCN(CCCNc2ccnc3cc(Cl)ccc23)CC1)CC1CC1 | 0.0065 | 13.5 | 2076 |
| O=C(CCCO)N(CCCN1CCN(CCCNc2ccnc3cc(Cl)ccc23)CC1)CC1CC1 | 0.172 | 21 | 122 |
| N#CCCCCN(CCCN1CCN(CCCNc2ccnc3cc(Cl)ccc23)CC1)CC1CC1 | 0.0099 | 4 | 404 |
| CC(C)(C)OC(=O)NCCCN(CCCN1CCN(CCCNc2ccnc3cc(Cl)ccc23)CC1)CC1CC1 | 0.0126 | 4 | 317 |
| NCCCN(CCCN1CCN(CCCNc2ccnc3cc(Cl)ccc23)CC1)CC1CC1 | 0.152 | > 32 | >210 |
| O=C(O)CCC(=O)N(CCCN1CCN(CCCNc2ccnc3cc(Cl)ccc23)CC1)CC1CC1 |  | > 32 | >23 |
| NCCC(=O)N(CCCN1CCN(CCCNc2ccnc3cc(Cl)ccc23)CC1)CC1CC1 |  | > 32 | >80 |
